Laboratory results taken from ChEMBL document CHEMBL2203153, “Synthesis of novel azo-resveratrol, azo-oxyresveratrol and their derivatives as potent tyrosinase inhibitors” (Bioorg Med Chem Lett, 2012).

Legend:
[1] = biological target: T1, Tyrosinase (Agaricus bisporus) (UniProt O42713); assay: Inhibition of mushroom tyrosinase using L-tyrosine as substrate at 50 uM after 30 mins by spectrophotometric analysis
T1 sequence (whole entry): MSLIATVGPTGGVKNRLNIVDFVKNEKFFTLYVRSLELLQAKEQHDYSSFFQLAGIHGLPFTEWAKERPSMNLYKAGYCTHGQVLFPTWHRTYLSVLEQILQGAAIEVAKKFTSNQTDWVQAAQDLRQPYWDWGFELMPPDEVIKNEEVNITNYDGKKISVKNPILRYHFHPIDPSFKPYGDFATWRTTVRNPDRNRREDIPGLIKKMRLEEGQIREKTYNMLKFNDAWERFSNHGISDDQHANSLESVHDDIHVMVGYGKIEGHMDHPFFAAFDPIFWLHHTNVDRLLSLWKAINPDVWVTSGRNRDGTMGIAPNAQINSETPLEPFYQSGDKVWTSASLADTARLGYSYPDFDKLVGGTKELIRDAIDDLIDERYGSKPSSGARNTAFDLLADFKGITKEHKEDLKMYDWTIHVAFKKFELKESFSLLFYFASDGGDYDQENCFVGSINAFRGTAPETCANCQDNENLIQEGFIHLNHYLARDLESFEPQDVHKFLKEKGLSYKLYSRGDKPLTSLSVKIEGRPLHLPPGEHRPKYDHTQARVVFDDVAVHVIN
Outline: (§1)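 Mushroom tyrosinase (1000 units) was added to a mixture of 1 mM L-tyrosine and 50 mM phosphate buffer, pH 6.5, with test compound at the stated concentration. After 30 min at 25 °C, dopachrome formation was measured spectrophotometrically at OD492 and expressed as percent inhibition. Values are means ± S.E. of three experiments.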

[2] = biological target: T1, Tyrosinase (Agaricus bisporus); assay: Inhibition of mushroom tyrosinase using L-tyrosine as substrate at 20 uM after 30 mins by spectrophotometric analysis; outline: as §1
[3] = biological target: T1, Tyrosinase (Agaricus bisporus); assay: Inhibition of mushroom tyrosinase using L-tyrosine as substrate at 1 uM after 30 mins by spectrophotometric analysis
Outline: (§2)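 Mushroom tyrosinase (20 µL of 1000 units aqueous solution) in a 200 µL mixture with 1 mM L-tyrosine in 50 mM phosphate buffer, pH 6.5. Incubated 30 min at 25 °C; dopachrome read at 492 nm. Percent inhibition was measured at three doses per compound, in triplicate, to build dose–response curves.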

[4] = biological target: T1, Tyrosinase (Agaricus bisporus); assay: Inhibition of mushroom tyrosinase using L-tyrosine as substrate at 10 uM after 30 mins by spectrophotometric analysis; outline: as §2
[5] = biological target: T2, Tyrosinase (Agaricus bisporus, UniProt O42713); assay: (§3) Inhibition of mushroom tyrosinase using L-tyrosine as substrate after 30 mins by spectrophotometric analysis
T2 sequence (O42713 whole entry): T1 sequence (whole entry)
Outline: (§4)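 Mushroom tyrosinase (1000 units) was added to assay mixture containing 1 mM L-tyrosine in 50 mM phosphate buffer, pH 6.5. Incubation ran 30 min at 25 °C, and dopachrome was read at 492 nm. Dose-dependent inhibition was run in triplicate at three doses. IC50 was taken from the inhibitor concentration versus product formation curve.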

[6] = biological target: T1, Tyrosinase (Agaricus bisporus); assay: as §3; outline: as §4
[7] = biological target: T1, Tyrosinase (Agaricus bisporus); assay: Inhibition of mushroom tyrosinase using L-tyrosine as substrate at 30 uM after 30 mins by spectrophotometric analysis; outline: as §1
[8] = biological target: T1, Tyrosinase (Agaricus bisporus); assay: Inhibition of mushroom tyrosinase using L-tyrosine as substrate at 5 uM after 30 mins by spectrophotometric analysis; outline: as §1
[9] = biological target: T1, Tyrosinase (Agaricus bisporus); assay: Inhibition of mushroom tyrosinase using L-tyrosine as substrate at 0.5 uM after 30 mins by spectrophotometric analysis; outline: as §2
[10] = biological target: T1, Tyrosinase (Agaricus bisporus); assay: Inhibition of mushroom tyrosinase using L-tyrosine as substrate at 80 uM after 30 mins by spectrophotometric analysis; outline: as §1
[11] = biological target: T1, Tyrosinase (Agaricus bisporus); assay: Inhibition of mushroom tyrosinase using L-tyrosine as substrate at 15 uM after 30 mins by spectrophotometric analysis; outline: as §1

Compound | inhibition [1] [%] | IC50 [5] [µM] | inhibition [6] | further results
Oc1ccc(/C=C/c2cc(O)cc(O)c2)cc1 [RESVERATROL] |  | 26.6 | Dose-dependent effect | inhibition [2]: 47.3%; inhibition [3]: 16.3%; inhibition [4]: 38%; inhibition [7]: 47.8%; inhibition [8]: 27.1%; inhibition [9]: 13.7%
COc1ccc(/N=N/c2cc(OC)ccc2OC)c(O)c1 | 6.38 |  |  | 
COc1cc(/N=N/c2ccc(O)c(OC)c2)cc(OC)c1 | 1.03 |  |  | 
COc1cc(/N=N/c2ccc(O)cc2)cc(OC)c1 | 56.2 | 50.2 | Dose-dependent effect | inhibition [2]: 46%; inhibition [10]: 61.4%; inhibition [8]: 8.4%
COc1ccc(OC)c(/N=N/c2ccc(O)c(OC)c2)c1 | 0.44 |  |  | 
COc1cc(/N=N/c2ccc(O)cc2OC)cc(OC)c1 | 8.9 |  |  | 

Now from value to compound, other results behind:

inhibition [1] [%] | IC50 [5] [µM] | inhibition [6] | Compound | further results
48.5 |  |  | COc1cc(/N=N/c2ccc(O)cc2O)cc(OC)c1 | 
41.5 |  |  | Oc1cc(O)cc(/N=N/c2ccc(O)cc2O)c1 | 
27.8 |  |  | COc1ccc(OC)c(/N=N/c2ccc(O)cc2O)c1 | 
72.8 | 36.3 | Dose-dependent effect | Oc1ccc(/N=N/c2cc(O)cc(O)c2)cc1 | inhibition [11]: 7.6%; inhibition [7]: 44.3%
